An excerpt weighted towards active compounds, which were near 1.5% of everything screened.
APJ antag: antagonists of human apelin receptor APJ, primary screen, CHO-K1 cells, beta-arrestin complementation, luminescence; P35414; inhibition, % at 20 µM; 0.32% of 330,000 active; AID 2521, 2010;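 active = inhibition above about 40% at 20 µM, limit read from the data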;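 note: cells challenged with 10 nM apelin-13 agonist together with compound; plate controls were apelin-13 plus DMSO wells for no effect and DMSO wells lacking apelin-13 for full effect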
EBI2 antag: EBI2 receptor antagonists, beta-arrestin recruitment, primary screen, cell-based, luminescence, 7a,25-OHC stimulation, uHTS; 7a,25-OHC stimulated; inhibition, % at 5 µM; 0.81% of 360,000 active; AID 651636, 2012; in the data active = inhibition above about 38%;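 note: enzyme fragment complementation signal reports receptor beta-arrestin coupling in cells; 0% = agonist plus DMSO wells and 100% = wells without agonist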
APJ agonist: agonists of human apelin receptor APJ, primary screen, CHO-K1 cells, PathHunter beta-arrestin, luminescence; 0.11% of 330,000 active; activation, % at 20 µM; AID 2520, 2010; 0% DMSO wells, 100% apelin;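 active = activation more than six SD over the plate average, tested at 20 µM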;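 note: 0% = DMSO alone and 100% = apelin-13 at 10 nM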
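Test system: CHO-K1 APJ beta-arrestin complementation cell line. Amount: cell density 1000 per well. Controls: DMSO negative, 10 nM Apelin-13 positive. Signal: luminescent beta-gal fragment complementation, chemiluminescent substrate. Read-out basis: agonist-driven arrestin binding to APJ. Timing: compound stimulation 90 min at 25 °C, detection 60 min.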
CCR6 antag: CCR6 receptor antagonists, primary screen, cell-based, CHO-K1, luminescence, beta-arrestin, uHTS; C-C chemokine receptor type 6 (Homo sapiens), P51684; CHO-K1 CCR6 PathHunter beta-arrestin, CCL20-stimulated; inhibition, % at 20 µM; 0.49% of 340,000 active; AID 493098, 2011;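 active = compounds whose inhibition of the agonist-driven luminescence signal at 20 µM reaches about 50%, limit read from the data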;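 note: cells stimulated with CCL20 at 14 nM final; plate controls were DMSO with CCL20 for no effect and DMSO without agonist for full effect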
CXCR6 inh: CXCR6 receptor inhibitors, primary screen, cell-based, beta-arrestin, luminescence, CHO-K1 PathHunter, 1536-well | C-X-C chemokine receptor type 6 (Homo sapiens), O00574 | AID 602244, 2012 | 0.36% of 360,000 active | inhibition, % at 20 µM; in the data active = inhibition above about 34%, passing the limit was not always enough;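 note: antagonist mode with CXCL16 agonist at 10 nM final; 0% = 10 nM CXCL16 with DMSO and 100% = unstimulated wells without agonist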
Target sequence (O00574 whole entry, looked up): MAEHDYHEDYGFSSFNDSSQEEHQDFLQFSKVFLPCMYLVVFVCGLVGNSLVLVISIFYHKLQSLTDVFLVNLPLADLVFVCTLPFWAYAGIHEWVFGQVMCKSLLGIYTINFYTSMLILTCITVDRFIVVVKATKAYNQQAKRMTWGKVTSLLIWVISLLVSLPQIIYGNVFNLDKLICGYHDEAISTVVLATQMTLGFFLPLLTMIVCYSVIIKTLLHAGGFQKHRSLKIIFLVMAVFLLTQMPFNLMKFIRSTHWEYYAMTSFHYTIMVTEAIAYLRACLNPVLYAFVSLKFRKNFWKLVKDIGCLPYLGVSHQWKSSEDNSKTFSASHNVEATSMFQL
APJ antag conf: APJ antagonists blocking beta-arrestin recruitment, confirmation, cell-based, luminescence, single concentration, uHTS hits; shares compounds with APJ antag; 66% of 950 active; inhibition, % at 20 µM; antagonist mode; AID 2766, 2010; in the data active = inhibition above about 50%
Active calls of the source: *.

`COc1cc(C=C2C(=O)OC(c3ccccc3)OC2=O)cc(Br)c1O` (stereo unspecified) gave APJ antag 5, EBI2 antag -2, APJ agonist 0, CCR6 antag 16 and CXCR6 inh 5.
Screening FC(F)Oc1ccc(NC(=S)NCc2ccccc2)cc1 returned APJ antag -17, EBI2 antag -4, APJ agonist 0, CCR6 antag -6 and CXCR6 inh 0.
C/C=C/c1ccc(OCCCCN(C)Cc2ccccc2)c(OC)c1 was read as APJ antag 51*, EBI2 antag 0, APJ agonist -5, CCR6 antag 1, CXCR6 inh 8 and APJ antag conf 18.
Screening O=C(Nc1nc(-c2cccs2)cs1)c1ccc(S(=O)(=O)N2CCCC2)cc1 returned APJ antag 23, EBI2 antag 43, APJ agonist -4, CCR6 antag 21 and CXCR6 inh -1.
`CCCCNC(=O)C[C@@H]1C[C@@]2(C(=O)OCC)CCC=C2N(CCC2=CCCCC2)C1=O` gave EBI2 antag -4 and CXCR6 inh 1.
Oc1ccc(N=Nc2ccc3c(c2)OCCO3)c2cccnc12 was read as APJ antag 52*, EBI2 antag 10, APJ agonist -10, CCR6 antag 51*, CXCR6 inh 36 and APJ antag conf 71*.
For O=C(Nc1c(C(=O)N2CCCCC2)cnn1-c1ccccc1)c1ccccc1F the results were APJ antag 62*, EBI2 antag -7, APJ agonist 1, CCR6 antag -5, CXCR6 inh 6 and APJ antag conf -17.
`O=C(COC(=O)c1cnccn1)c1ccc(Cl)c([N+](=O)[O-])c1` gave APJ antag 91*, EBI2 antag 11, APJ agonist -14, CCR6 antag 87*, CXCR6 inh 54* and APJ antag conf 140*.
Screening CC(C)(C)n1nnnc1C(c1cc2ccccc2o1)N(CCC#N)Cc1ccccc1 (stereo unspecified) returned EBI2 antag 25 and CXCR6 inh -1.
COc1ccc2c(c1)c1nc3n(c(=O)c1n2CC(=O)Nc1cc(C)[nH]n1)CCS3 was read as APJ antag 0 and APJ agonist 4.
For CC(C)c1cc(C(=O)N2CCCC(CCC(=O)NCc3ccccc3F)C2)n(C)n1 (stereo unspecified) the results were APJ antag 9, EBI2 antag -5, APJ agonist 4, CCR6 antag -4 and CXCR6 inh -1.
For Cc1cccc(C)c1OCc1cn(CC(=O)c2ccc(O)cc2)nn1 the results were EBI2 antag 14, CCR6 antag 25 and CXCR6 inh 21.
COc1cc(C#Cc2c(-c3cncn3C)n(C)c3ccc(-c4ccc(OC)nc4)cc23)cc(OC)c1 was read as APJ antag -11, EBI2 antag -1, APJ agonist 2, CCR6 antag -15 and CXCR6 inh -4.
`Oc1[nH]c2c(Cl)cc(Cl)cc2c1N=NC(=S)NCC1CCCO1` (stereo unspecified) gave APJ antag 40*, EBI2 antag 29, APJ agonist -1, CCR6 antag 58*, CXCR6 inh 36 and APJ antag conf 64*.
For Cc1ccc(NC(=O)c2cccc(S(=O)(=O)Nc3c(C)n(C)n(-c4ccccc4)c3=O)c2)cc1C the results were CCR6 antag 6.
For O=C(C1CC(=O)N(c2ccc3c(c2)OCCO3)C1)N1CCN(S(=O)(=O)c2cccc(F)c2)CC1 (stereo unspecified) the results were EBI2 antag 8, CCR6 antag -2 and CXCR6 inh -8.
`O=C/C(=C\Nc1ccc(S(=O)(=O)CCO)cc1)c1nc2cc(Cl)ccc2o1` gave APJ antag 105*, EBI2 antag 4, APJ agonist 1, CCR6 antag 44, CXCR6 inh 12 and APJ antag conf 14.
Screening O=C(/C=C/c1cccc(Cl)c1)Nc1ncccn1 returned APJ antag 17, EBI2 antag -5, APJ agonist -2, CCR6 antag -2 and CXCR6 inh -4.
Screening Cc1cc(NC(=O)c2ccc(F)cc2F)n(-c2nc3ccccc3[nH]2)n1 returned APJ antag 43*, EBI2 antag 0, APJ agonist -5, CCR6 antag -2, CXCR6 inh -13 and APJ antag conf 9.
`C=C1C(=O)O[C@@H]2C[C@@H](C)[C@@H]3C=CC(=O)[C@@]3(C)[C@@H](OC(C)=O)[C@H]12` gave APJ antag 46*, APJ agonist -10, CCR6 antag 50 and APJ antag conf 77*.
`COc1cc(NS(=O)(=O)c2ccc(N/C=C(\C#N)c3nc4cc(Cl)ccc4o3)cc2)nc(OC)n1` gave APJ antag 41*, EBI2 antag 2, APJ agonist 1, CCR6 antag 24, CXCR6 inh 13 and APJ antag conf -2.
`O=C(O)c1cnn(-c2nc(-c3ccc(F)cc3)cs2)c1C(F)(F)F` gave APJ antag 2, EBI2 antag 2, APJ agonist -1, CCR6 antag 12 and CXCR6 inh -3.
`CCOc1ccc(N=C2NC(=O)S/C2=C\c2ccc(N(C)C)cc2)cc1` gave APJ antag 43*, EBI2 antag 17, APJ agonist -5, CCR6 antag 44, CXCR6 inh 12 and APJ antag conf 61*.
Screening O=C(c1ccco1)N1CCN(C(=O)C2(S(=O)(=O)c3ccc(Cl)cc3)CC2)CC1 returned APJ antag 41*, EBI2 antag -1, APJ agonist 2, CCR6 antag -3, CXCR6 inh 6 and APJ antag conf 14.
N#Cc1ccc(OCc2c(-c3ccccc3)nnn2CC(=O)O)cc1 was read as EBI2 antag -7 and CXCR6 inh -6.
For Cc1cc(NCc2ccccn2)n2c(nc3ccccc32)c1C#N the results were EBI2 antag -8, CCR6 antag -7 and CXCR6 inh -15.
CC(=O)c1ccc(N=C2C(=O)Nc3ccccc32)cc1 was read as APJ antag 104*, EBI2 antag 4, APJ agonist -19, CCR6 antag 0, CXCR6 inh 69* and APJ antag conf 155*.
Screening OC(COc1ccc2cc(Br)ccc2c1)CN1CCCC1 (stereo unspecified) returned APJ antag -2, EBI2 antag 21, APJ agonist 3, CCR6 antag 20 and CXCR6 inh 1.
COC(=O)c1ccc(CNC(=O)Cn2cnc3c(SC)nc(N)nc32)cc1 was read as APJ antag -6, EBI2 antag -7, APJ agonist -1, CCR6 antag -3 and CXCR6 inh -11.

Screening results: PubChem BioAssay, Sanford-Burnham Center for Chemical Genomics
